The values below come from ChEMBL document CHEMBL2040780, “Antiarrhythmic properties of phenylpiperazine derivatives of phenytoin with α₁-adrenoceptor affinities” (Bioorg Med Chem, 2012).

Calls of active or inactive are those of the source. The calls are words filed in the database; no cut-off is given here.

Data set [1] relates to Rattus norvegicus. Briefly: Cardiotoxicity in Wistar rat assessed as effect on QRS interval at 2.5 mg/kg, iv after 5 mins. It is filed as toxicity, organism-based. Set-up: dose 2.5 mg/kg, route intravenous. Particulars: in vivo. In outline:
(§1)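 Male Wistar rats (180–250 g), anaesthetised with thiopental 60 mg/kg ip. Compound given iv in water at 10 mg/kg, or at a lower starting dose of 5 or 2.5 mg/kg. Standard lead II ECG recorded at 50 mm/s just before dosing and at 1, 5 and 15 min after. Heart rate and P–Q, Q–T and QRS intervals were read. n=6 per group, mean ± SEM, one-way ANOVA.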

Data set [2] relates to Rattus norvegicus. The experiment in a line: Cardiotoxicity in Wistar rat assessed as effect on Q-T interval at 2.5 mg/kg, iv after 5 mins. Format: toxicity, organism-based. Set-up: dose 2.5 mg/kg, route intravenous. The conditions noted are these: in vivo. In outline: as §1
For data set [3], the system named is Rattus norvegicus. Briefly: Hypotensive activity in normotensive Wistar rat assessed as decrease in systolic blood pressure at 2.5 to 10 mg/kg, iv after 1 min measured up to 60 mins. On the set-up: dose 2.5-10 mg/kg, route intravenous. The conditions noted are these: in vivo. Format: organism-based, Artery. The method in brief: (§2)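 Right carotid artery cannulated with heparin-saline-filled tubing for blood pressure recording. After 5 min stabilisation, compound injected iv into the caudal vein (2.5–10 mg/kg, 1 ml/kg). Systolic and diastolic pressure followed for 60 min. n=6 per group, mean ± SEM, one-way ANOVA.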

Data set [4] has as its system Rattus norvegicus. Briefly: Cardiotoxicity in Wistar rat assessed as effect on QRS interval at 2.5 mg/kg, iv after 15 mins. It is filed as toxicity, organism-based. Set-up: dose 2.5 mg/kg, route intravenous. Particulars: in vivo, 0.25 h. In outline:
as §1

In data set [5] the test system is Rattus norvegicus. The experiment in a line: Cardiotoxicity in Wistar rat assessed as effect on P-Q interval at 2.5 mg/kg, iv after 5 mins. The conditions noted are these: in vivo. It is filed as toxicity, organism-based. On the set-up: dose 2.5 mg/kg, route intravenous. In outline:
as §1

Data set [6] has as its system Rattus norvegicus. Briefly: Cardiotoxicity in Wistar rat assessed as effect on Q-T interval at 2.5 mg/kg, iv after 15 mins. It is filed as toxicity, organism-based. Set-up: dose 2.5 mg/kg, route intravenous. The conditions noted are these: in vivo, 0.25 h. In outline: as §1
Data set [7] has as its target T1, Adrenergic receptor alpha-1 (Rattus norvegicus, UniProt P15823+P23944+P43140).
T1 sequence (P15823 whole entry): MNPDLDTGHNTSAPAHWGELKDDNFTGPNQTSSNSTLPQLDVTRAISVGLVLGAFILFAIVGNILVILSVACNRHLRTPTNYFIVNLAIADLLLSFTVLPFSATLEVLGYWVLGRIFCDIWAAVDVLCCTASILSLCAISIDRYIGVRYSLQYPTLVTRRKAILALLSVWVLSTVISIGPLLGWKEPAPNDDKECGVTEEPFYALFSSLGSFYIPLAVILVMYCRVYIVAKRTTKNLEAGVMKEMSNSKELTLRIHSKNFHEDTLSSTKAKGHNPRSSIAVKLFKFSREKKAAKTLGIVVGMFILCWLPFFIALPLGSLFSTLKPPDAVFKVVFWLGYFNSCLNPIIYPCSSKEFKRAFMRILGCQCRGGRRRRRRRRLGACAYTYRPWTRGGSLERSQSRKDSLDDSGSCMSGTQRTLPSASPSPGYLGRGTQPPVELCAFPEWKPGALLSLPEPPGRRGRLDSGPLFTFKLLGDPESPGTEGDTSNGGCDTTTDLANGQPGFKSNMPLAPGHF
T1 sequence (P23944 whole entry): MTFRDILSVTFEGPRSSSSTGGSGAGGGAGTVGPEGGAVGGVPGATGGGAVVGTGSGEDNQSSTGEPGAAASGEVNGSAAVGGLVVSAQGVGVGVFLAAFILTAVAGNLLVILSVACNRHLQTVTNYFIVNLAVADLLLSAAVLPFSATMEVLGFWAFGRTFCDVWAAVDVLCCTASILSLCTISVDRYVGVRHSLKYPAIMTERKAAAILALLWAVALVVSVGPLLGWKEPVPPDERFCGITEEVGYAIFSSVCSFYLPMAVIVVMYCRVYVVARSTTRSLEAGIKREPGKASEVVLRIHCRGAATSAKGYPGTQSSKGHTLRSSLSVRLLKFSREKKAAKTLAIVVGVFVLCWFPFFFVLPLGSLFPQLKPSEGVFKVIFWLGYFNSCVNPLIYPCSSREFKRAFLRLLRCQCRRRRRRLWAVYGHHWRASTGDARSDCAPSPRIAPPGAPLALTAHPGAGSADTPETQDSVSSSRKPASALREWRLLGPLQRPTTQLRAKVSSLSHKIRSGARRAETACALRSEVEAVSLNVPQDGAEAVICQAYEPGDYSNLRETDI
T1 sequence (P43140 whole entry): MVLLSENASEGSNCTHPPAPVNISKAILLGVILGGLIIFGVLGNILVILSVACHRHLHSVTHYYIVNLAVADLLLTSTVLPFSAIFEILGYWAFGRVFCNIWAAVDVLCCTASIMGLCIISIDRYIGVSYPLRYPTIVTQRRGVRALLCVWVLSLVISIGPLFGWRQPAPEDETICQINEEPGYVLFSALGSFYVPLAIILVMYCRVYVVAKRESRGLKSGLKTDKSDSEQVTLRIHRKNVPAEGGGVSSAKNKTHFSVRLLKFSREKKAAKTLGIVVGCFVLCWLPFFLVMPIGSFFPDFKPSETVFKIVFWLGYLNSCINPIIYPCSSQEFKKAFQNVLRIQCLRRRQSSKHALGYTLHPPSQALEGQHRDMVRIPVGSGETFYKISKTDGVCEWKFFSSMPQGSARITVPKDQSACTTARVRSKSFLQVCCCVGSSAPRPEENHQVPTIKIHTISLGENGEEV
The experiment in a line: Displacement of [3H]prazosin from alpha1 adrenoceptor in rat cerebral cortex after 30 mins by microbeta scintillation counting. Format: tissue-based. In outline:
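Rat cerebral cortex homogenised in ice-cold 50 mM Tris-HCl (pH 7.6 at 25 °C), washed twice at 20000×g and resuspended at 10 mg wet weight/ml. Incubated with [3H]prazosin (19.5 Ci/mmol) and test compound for 30 min at 25 °C. Nonspecific binding defined with 10 µM phentolamine. GF/B filtration, scintillation counting, three-parameter logistic competition fit.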
In general terms: Loss of bound radioactivity is the signal in a displacement assay; it reports binding, not function.

In data set [8] the test system is Rattus norvegicus. The experiment in a line: Cardiotoxicity in Wistar rat assessed as effect on QRS interval at 2.5 mg/kg, iv after 1 min. Format: toxicity, organism-based. Set-up: dose 2.5 mg/kg, route intravenous. The conditions noted are these: in vivo. In outline:
as §1

The test system of data set [9] is Rattus norvegicus. The experiment in a line: Antiarrhythmic activity in Wistar rat assessed as effect on heart beat at 2.5 mg/kg, iv after 5 mins. Format: functional. In outline:
as §1

Data set [10] concerns Rattus norvegicus. Briefly: Antiarrhythmic activity in Wistar rat assessed as effect on heart beat at 2.5 mg/kg, iv after 15 mins. It is filed as functional. The method in brief: as §1
Data set [11] has as its system Rattus norvegicus. Briefly: Antiarrhythmic activity in Wistar rat assessed as protection against adrenaline-induced extrasystoles at 2.5 to 10 mg/kg, iv administered 15 mins prior to adrenaline-challenge. Format: functional, organism-based. The conditions noted are these: Heart. The method in brief: (§3)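 Szekeres model in male Wistar rats anaesthetised with thiopental (60 mg/kg ip). Test compound given iv in water (2.5–10 mg/kg) 15 min before adrenaline 20 µg/kg iv. Scored for extrasystoles, bigeminy and mortality; activity means no premature beats and inhibited arrhythmia versus controls.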

Data set [12] deals with Rattus norvegicus. The experiment in a line: Hypotensive activity in normotensive Wistar rat assessed as decrease in diastolic blood pressure at 2.5 to 10 mg/kg, iv after 1 min measured up to 60 mins. It is filed as organism-based, Artery. On the set-up: dose 2.5-10 mg/kg, route intravenous. The conditions noted are these: in vivo. The method in brief: as §2
Data set [13] has as its system Rattus norvegicus. The experiment in a line: Cardiotoxicity in Wistar rat assessed as effect on Q-T interval at 2.5 mg/kg, iv after 1 min. Format: toxicity, organism-based. The conditions noted are these: in vivo. Set-up: dose 2.5 mg/kg, route intravenous. In outline:
as §1

Data set [14] deals with Rattus norvegicus. Briefly: Cardiotoxicity in Wistar rat assessed as effect on P-Q interval at 2.5 mg/kg, iv after 15 mins. Format: toxicity, organism-based. The conditions noted are these: in vivo, 0.25 h. Set-up: dose 2.5 mg/kg, route intravenous. The method in brief: as §1
In data set [15] the test system is Rattus norvegicus. Briefly: Antiarrhythmic activity in Wistar rat assessed as protection against adrenaline-induced bigeminy at 2.5 to 10 mg/kg, iv administered 15 mins prior to adrenaline-challenge. Format: functional, organism-based. Particulars: Heart. The method in brief:
as §3

The test system of data set [16] is Rattus norvegicus. The experiment in a line: Cardiotoxicity in Wistar rat assessed as effect on P-Q interval at 2.5 mg/kg, iv after 1 min. The conditions noted are these: in vivo. On the set-up: dose 2.5 mg/kg, route intravenous. It is filed as toxicity, organism-based. In outline: as §1
For data set [17], the system named is Rattus norvegicus. The experiment in a line: Antiarrhythmic activity in barium chloride-induced Wistar rat arrhythmia model assessed as protection against mortality at 2.5 to 10 mg/kg, iv administered 15 mins prior to barium chloride-challenge. Format: functional, organism-based. The conditions noted are these: Heart. In outline: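 Szekeres model in male Wistar rats. Activity is gradual disappearance of arrhythmia with restored sinus rhythm; protection against disturbances and death scored. Groups of 6 animals.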

The subject of data set [18] is Rattus norvegicus. The experiment in a line: Antiarrhythmic activity in Wistar rat assessed as effect on heart beat at 2.5 mg/kg, iv after 1 min. It is filed as functional. In outline: as §1
For data set [19], the system named is Rattus norvegicus. Briefly: Antiarrhythmic activity in iv dosed Wistar rat assessed as protection against adrenaline-induced arrhythmia administered 15 mins prior to adrenaline-challenge. It is filed as functional. Particulars: Heart. In outline:
as §3

As to `COc1ccccc1N1CCN(CCCCN2C(=O)N(C)C(=O)C2(c2ccccc2)c2ccccc2)CC1.Cl`, the Activity is reported as 22 ms in the data set with Rattus norvegicus [1]; 81 ms with Rattus norvegicus [2]; “Toxic” with Rattus norvegicus [3]; 22 ms in the data set with Rattus norvegicus [4]; 51 ms in the data set on Rattus norvegicus [5]; 86 ms in the data set with Rattus norvegicus [6]. The Activity was 22 ms with Rattus norvegicus [8]; 333 min⁻¹ in the data set on Rattus norvegicus [9]; 346 min⁻¹ in the data set with Rattus norvegicus [10]; “Toxic” in the data set with Rattus norvegicus [12]; 83 ms in the data set with Rattus norvegicus [13]; 49 ms in the data set with Rattus norvegicus [14]. Also, the Activity was determined as 50 ms with Rattus norvegicus [16] and 338 min⁻¹ in the data set with Rattus norvegicus [18]. The Ki (usually the equilibrium dissociation constant of an inhibitor or competing ligand from its target) in data set [7] worked out at 4.7 nM. In addition, the pKi (commonly the Ki on a negative log10 scale, so that one unit is a factor of ten) in [7] is reported as 8.33. In addition, the outcome with Rattus norvegicus [11], with Rattus norvegicus [15] and with Rattus norvegicus [17] was Active. Also, the ED50 (commonly the dose at which the effect has come halfway, by size or by number of responders) with Rattus norvegicus [19] came to 0.1 mg/kg.
